ChEMBL document CHEMBL1130158, “Alkyl-substituted amino acid amides and analogous di- and triamines: new non-peptide G protein activators” (J Med Chem, 1997)
Each block holds one compound with its values, some of them ahead of it.

Experiments:
[1] = system: HL-60; experiment: -log of the half-maximal concentration for stimulation of GTPase in HL-60 membrane; type: functional; conditions: Homo sapiens
How it was run: (§1)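 HL-60 cells grown in suspension, differentiated toward neutrophil-like cells with dibutyryl-cAMP (0.2 mM) for 48 h; membranes prepared and steady-state GTP hydrolysis measured with [γ-32P]GTP over increasing compound concentrations. Triplicate determinations, at least three independent experiments. Efficacy = maximal stimulation above basal activity, at the concentration giving maximal stimulation; pEC50 = -log half-maximal concentration, means ± SD.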

[2] = system: HL-60; experiment: Efficacy expressed as maximal stimulation of GTP hydrolysis in HL-60 membranes at a concentration 3 uM; type: functional, Homo sapiens; how it was run: as §1
[3] = system: HL-60; experiment: Efficacy expressed as maximal stimulation of GTP hydrolysis in HL-60 membranes at a concentration 7.5 uM; type: functional, Homo sapiens; how it was run: as §1
[4] = system: HL-60; experiment: -log of the half-maximal concentration for stimulation of GTPase in HL-60 membrane (sensitive to PTX); type: functional; conditions: Homo sapiens
How it was run: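 Differentiated HL-60 cells (dibutyryl-cAMP 0.2 mM, 48 h) incubated overnight with pertussis toxin (200 ng/mL) or left untreated; membranes prepared and steady-state [γ-32P]GTP hydrolysis measured across increasing concentrations. PTX sensitivity judged by comparing treated with control membranes. Triplicates; pEC50 = -log half-maximal concentration, mean ± SD.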

[5] = system: HL-60; experiment: Efficacy expressed as maximal stimulation of GTP hydrolysis in HL-60 membranes at a concentration 0.75 uM; type: functional, Homo sapiens; how it was run: as §1
[6] = system: HL-60; experiment: Efficacy expressed as maximal stimulation of GTP hydrolysis in HL-60 membranes at a concentration 5 uM; type: functional, Homo sapiens; how it was run: as §1
[7] = system: HL-60; experiment: Efficacy expressed as maximal stimulation of GTP hydrolysis in HL-60 membranes at a concentration 2 uM; type: functional, Homo sapiens; how it was run: as §1
[8] = target: Histamine H1 receptor (Cavia porcellus) (UniProt P31389); experiment: Histamine activity against Histamine H1 receptor of guinea pig ileum; type: tissue-based
[9] = target: Histamine H3 receptor (Cavia porcellus) (UniProt Q9JI35); experiment: Histamine activity against Histamine H3 receptor of guinea pig ileum; type: tissue-based
[10] = target: Histamine H2 receptor (Cavia porcellus) (UniProt P47747); experiment: Histamine activity against Histamine H2 receptor of guinea pig atrium; type: tissue-based; conditions: Cardiac atrium
[11] = target: Muscarinic acetylcholine receptor M3 (Cavia porcellus) (UniProt Q8VH26); experiment: Affinity towards Muscarinic acetylcholine receptor M3 in guinea pig ileum; type: tissue-based
[12] = system: HL-60; experiment: Efficacy expressed as maximal stimulation of GTP hydrolysis in HL-60 membranes at a concentration 30 uM; type: functional, Homo sapiens; how it was run: as §1
[13] = system: HL-60; experiment: Efficacy expressed as maximal stimulation of GTP hydrolysis in HL-60 membranes at a concentration 20 uM; type: functional, Homo sapiens; how it was run: as §1
[14] = system: HL-60; experiment: Efficacy expressed as maximal stimulation of GTP hydrolysis in HL-60 membranes at a concentration 10 uM; type: functional, Homo sapiens; how it was run: as §1
[15] = target: Histamine H1 receptor (Cavia porcellus) (UniProt P31389); experiment: Histamine activity against H1 receptor of guinea pig ileum; type: tissue-based
[16] = system: HL-60; experiment: Efficacy expressed as maximal stimulation of GTP hydrolysis in HL-60 membranes at a concentration 300 uM; type: functional, Homo sapiens
How it was run: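 Steady-state GTP hydrolysis of the membranes was measured over increasing compound concentrations in triplicate, across at least three independent experiments. Efficacy is the maximal stimulation above basal activity, with the concentration giving that maximum reported.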

Histamine H1 receptor (Cavia porcellus), sequence (P31389 whole entry): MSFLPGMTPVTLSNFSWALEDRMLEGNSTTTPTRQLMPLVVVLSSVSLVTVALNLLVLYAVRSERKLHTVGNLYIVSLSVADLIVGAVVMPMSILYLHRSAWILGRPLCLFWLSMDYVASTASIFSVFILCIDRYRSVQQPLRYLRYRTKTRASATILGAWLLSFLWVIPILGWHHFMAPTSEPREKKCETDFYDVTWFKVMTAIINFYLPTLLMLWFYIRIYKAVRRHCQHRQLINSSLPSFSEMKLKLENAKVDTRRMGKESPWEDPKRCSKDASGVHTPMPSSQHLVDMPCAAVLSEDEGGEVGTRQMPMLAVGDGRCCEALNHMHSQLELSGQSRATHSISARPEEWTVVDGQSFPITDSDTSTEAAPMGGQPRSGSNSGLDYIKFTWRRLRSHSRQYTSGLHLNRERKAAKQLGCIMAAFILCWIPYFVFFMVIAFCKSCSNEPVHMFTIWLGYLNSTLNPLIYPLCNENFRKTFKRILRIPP
Histamine H2 receptor (Cavia porcellus), sequence (P47747 whole entry): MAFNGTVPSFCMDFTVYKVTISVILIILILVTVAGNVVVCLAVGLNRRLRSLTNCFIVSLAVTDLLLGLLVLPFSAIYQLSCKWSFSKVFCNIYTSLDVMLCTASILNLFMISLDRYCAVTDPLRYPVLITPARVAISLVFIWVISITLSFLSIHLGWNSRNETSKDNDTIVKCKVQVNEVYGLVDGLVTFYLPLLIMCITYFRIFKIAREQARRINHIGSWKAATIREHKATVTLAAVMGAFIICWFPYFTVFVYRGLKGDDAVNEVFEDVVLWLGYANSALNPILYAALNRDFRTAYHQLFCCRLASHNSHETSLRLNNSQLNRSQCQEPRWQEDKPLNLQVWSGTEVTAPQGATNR
Muscarinic acetylcholine receptor M3 (Cavia porcellus), sequence (Q8VH26 1-587): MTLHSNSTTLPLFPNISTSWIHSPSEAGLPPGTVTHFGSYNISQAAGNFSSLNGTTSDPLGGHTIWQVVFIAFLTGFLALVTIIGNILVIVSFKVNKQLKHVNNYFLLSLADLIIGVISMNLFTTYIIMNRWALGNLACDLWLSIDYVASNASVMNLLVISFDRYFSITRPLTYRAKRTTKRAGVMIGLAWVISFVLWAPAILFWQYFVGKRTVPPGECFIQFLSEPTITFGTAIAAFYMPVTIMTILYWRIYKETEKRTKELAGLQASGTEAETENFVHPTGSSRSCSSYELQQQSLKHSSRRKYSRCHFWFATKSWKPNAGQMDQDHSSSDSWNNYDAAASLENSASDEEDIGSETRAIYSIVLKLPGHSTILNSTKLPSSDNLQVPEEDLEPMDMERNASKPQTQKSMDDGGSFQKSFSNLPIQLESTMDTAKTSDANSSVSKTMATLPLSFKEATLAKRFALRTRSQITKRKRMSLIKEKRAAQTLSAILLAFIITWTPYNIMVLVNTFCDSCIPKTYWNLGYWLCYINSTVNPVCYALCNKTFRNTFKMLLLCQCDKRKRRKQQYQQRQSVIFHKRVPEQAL
Histamine H3 receptor (Cavia porcellus), sequence (Q9JI35 whole entry): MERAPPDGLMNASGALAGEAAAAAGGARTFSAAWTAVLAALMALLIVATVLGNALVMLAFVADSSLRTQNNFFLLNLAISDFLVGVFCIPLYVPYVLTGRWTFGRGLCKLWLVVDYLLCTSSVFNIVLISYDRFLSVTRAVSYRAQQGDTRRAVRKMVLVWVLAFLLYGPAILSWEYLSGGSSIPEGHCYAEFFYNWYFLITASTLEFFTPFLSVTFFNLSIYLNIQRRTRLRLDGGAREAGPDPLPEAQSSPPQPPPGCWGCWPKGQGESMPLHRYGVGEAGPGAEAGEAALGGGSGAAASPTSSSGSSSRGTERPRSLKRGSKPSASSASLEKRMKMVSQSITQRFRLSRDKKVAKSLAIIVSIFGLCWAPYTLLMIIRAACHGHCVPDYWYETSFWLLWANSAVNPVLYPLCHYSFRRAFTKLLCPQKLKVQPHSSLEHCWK

- EC50 [1]: 631 nM
SMILES: CCCCCCCCCCCCNCC(N)CCN (stereo unspecified)
- Efficacy [2]: 128%

- EC50 [1]: 1000 nM
SMILES: CCCCCCCCCCCCNCCN=C(N)N
- Efficacy [3]: 128%

- EC50 [4]: 251 nM
SMILES: CCCCCCCCCCCCCCCCNCC(N)CCCCN (stereo unspecified)
- Efficacy [5]: 84%

- EC50 [1]: 1000 nM
SMILES: CCCCCCCCCCCCNCCN
- Efficacy [6]: 92%

- EC50 [4]: 501 nM
SMILES: CCCCCCCCCCCCNCC(N)CCCCN (stereo unspecified)
- Efficacy [7]: 120%

- -Log K [8]: 5.4
- -Log K [9]: < 6
- -Log K [10]: 4.1
- EC50 [1]: 1000 nM
- -Log K [11]: 5.2
SMILES: CCCCCCCCCCCCNCC(N)CCCN (stereo unspecified)
- Efficacy [6]: 126%

- EC50 [1]: 7940 nM
SMILES: CCCCCCCCCCCCNC(=O)[C@@H](N)CCC(N)=O
- Efficacy [12]: 110%

- EC50 [1]: 5010 nM
SMILES: CCCCCCCCCCCCNC(=O)CNC(=O)CN
- Efficacy [12]: 120%

- EC50 [1]: 3160 nM
SMILES: CCCCCCCCCCCCNC(=O)[C@@H](N)Cc1c[nH]cn1
- Efficacy [13]: 125%

- EC50 [1]: 3980 nM
SMILES: CCCCCCCCCCCCNC(=O)CN
- Efficacy [13]: 100%

- EC50 [1]: 1260 nM
SMILES: CCCCCCCCCCCCNC(=O)C(N)CCN (stereo unspecified)
- Efficacy [14]: 105%

SMILES: CC[C@H](C)[C@H](N)C(=O)N[C@@H](CC(N)=O)C(=O)N[C@@H](CC(C)C)C(=O)N[C@@H](CCCCN)C(=O)N[C@@H](C)C(=O)N[C@@H](CC(C)C)C(=O)N[C@@H](C)C(=O)N[C@@H](C)C(=O)N[C@@H](CC(C)C)C(=O)N[C@@H](C)C(=O)N[C@@H](CCCCN)C(=O)N[C@@H](CCCCN)C(=O)N[C@H](C(=O)N[C@@H](CC(C)C)C(N)=O)[C@@H](C)CC
- Efficacy [14]: 100%
- EC50 [4]: 3160 nM

- EC50 [4]: 251 nM
SMILES: CCCCCCCCCCCCCCNCC(N)CCCCN (stereo unspecified)
- Efficacy [5]: 117%

- EC50 [1]: 2510 nM
SMILES: CCCCCCCCCCCCNC(=O)C(N)CN (stereo unspecified)
- Efficacy [14]: 131%

- EC50 [1]: 2510 nM
- -Log K [15]: 5.3
SMILES: CCCCCCCCCCCCNC(=O)C(N)CCCN (stereo unspecified)
- Efficacy [14]: 117%

- EC50 [1]: 794 nM
SMILES: CCCCCCCCCCCCNC(=O)[C@@H](N)CCCN=C(N)N
- Efficacy [3]: 92%

- EC50 [4]: 794 nM
SMILES: CCCCCCCCCCCCNC(=O)[C@@H](N)CCCCN [N-DODECYL LYSINE AMIDE]
- Efficacy [6]: 116%

- EC50 [4]: 794 nM
SMILES: CCCCCCCCCCCCNC(=O)[C@H](N)CCCCN
- Efficacy [6]: 108%

- EC50 [4]: 501 nM
SMILES: CCCCCCCCCCCCCCNC(=O)[C@@H](N)CCCCN
- Efficacy [2]: 100%

- EC50 [4]: 501 nM
SMILES: CCCCCCCCCCCCCCCCNC(=O)[C@@H](N)CCCCN [LYCETAMINE]
- Efficacy [7]: 90%

SMILES: CCCCCCCCCCCCNC(=O)[C@@H](N)CCC/N=C(\N)N[N+](=O)[O-]
- Efficacy [16]: 156%
